Source: ChEMBL document CHEMBL3525910, “Pharmacokinetics of oral D-serine in D-amino acid oxidase knockout mice” (Drug Metab Dispos, 2012)

How the values were obtained:
Type in all cases: ADME, organism-based
[1] = Cmax in wild-type mouse at 30 mg/kg, po in presence of CBIO; parameters: dose 30 mg/kg, route oral; settings: in vivo
Outline: (§1)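 Mice (wild-type 129SvEv or DAAO knockout; n = 3–6 per time point, n = 2 at 120 and 240 min for the group also given CBIO 30 mg/kg in 10% DMSO/0.9% saline) dosed orally, 10 ml/kg, with D-serine 30 mg/kg. Cardiac-puncture blood taken at 30, 60, 120, 240 min into heparin tubes and spun to plasma. Methanol extraction, derivatization, then HPLC fluorescence (ex 344/em 443 nm). Parameters from noncompartmental analysis.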

[2] = Cmax in wild-type mouse at 30 mg/kg, po; parameters: dose 30 mg/kg, route oral; settings: in vivo; outline: as §1
[3] = Elimination half life in wild-type mouse at 30 mg/kg, po in presence of CBIO; parameters: dose 30 mg/kg, route oral; settings: in vivo, read-out: beta t1/2 (converted); outline: as §1
[4] = Tmax in wild-type mouse at 30 mg/kg, po in presence of CBIO; parameters: dose 30 mg/kg, route oral; settings: in vivo; outline: as §1
[5] = Tmax in DAAO knockout mouse at 30 mg/kg, po; parameters: dose 30 mg/kg, route oral; settings: in vivo; outline: as §1
Cerebellum [6] = experiment: Drug uptake in wild-type mouse cerebellum at 30 mg/kg, po after 1 hr; parameters: dose 30 mg/kg, route oral; settings: in vivo
Outline: (§2)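 Wild-type or DAAO knockout mice were given D-serine 30 mg/kg orally. At 1 h, cerebellum and frontal cortex were excised, weighed and frozen at −80°C. Tissue was homogenized and sonicated in 20 volumes (w/v) methanol and spun at 50,000g for 15 min at 4°C. The supernatant was dried, derivatized for 2 min at room temperature, and D-serine was quantified by C18 HPLC with fluorescence detection.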

[7] = Elimination half life in DAAO knockout mouse at 30 mg/kg, po; parameters: dose 30 mg/kg, route oral; settings: in vivo, read-out: beta t1/2
Outline: (§3)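 DAAO knockout mice were dosed orally (10 ml/kg) with D-serine 30 mg/kg, n = 3–6 per time point, and plasma was taken at 30–240 min. D-serine was measured by methanol extraction, derivatization and reversed-phase HPLC with fluorescence detection. Cmax and Tmax are observed values. t½ = 0.693/λz with uniform weighting. AUClast is by the log-linear trapezoidal rule, with variance by Bailer's method.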

Cerebellum [8] = experiment: Drug uptake in DAAO knockout mouse cerebellum at 30 mg/kg, po after 1 hr; parameters: dose 30 mg/kg, route oral; settings: in vivo; outline: as §2
[9] = AUC (0 to last) in DAAO knockout mouse at 30 mg/kg, po; parameters: time 0 - last, dose 30 mg/kg, route oral; settings: plasma; outline: as §3
[10] = AUC (0 to infinity) in wild-type mouse at 30 mg/kg, po in presence of CBIO; parameters: time infinity, dose 30 mg/kg, route oral; settings: plasma; outline: as §1
[11] = AUC (0 to last) in wild-type mouse at 30 mg/kg, po in presence of CBIO; parameters: time 0 - last, dose 30 mg/kg, route oral; settings: plasma; outline: as §1
Cortex [12] = experiment: Drug uptake in DAAO knockout mouse cortex at 30 mg/kg, po after 1 hr; parameters: dose 30 mg/kg, route oral; settings: in vivo; outline: as §2
[13] = Elimination half life in wild-type mouse at 30 mg/kg, po; parameters: dose 30 mg/kg, route oral; settings: in vivo, read-out: beta t1/2 (converted); outline: as §1
[14] = Tmax in wild-type mouse at 30 mg/kg, po; parameters: dose 30 mg/kg, route oral; settings: in vivo; outline: as §1
[15] = AUC (0 to last) in wild-type mouse at 30 mg/kg, po; parameters: time 0 - last, dose 30 mg/kg, route oral; settings: plasma; outline: as §1
Cortex [16] = experiment: Drug uptake in wild-type mouse cortex at 30 mg/kg, po after 1 hr; parameters: dose 30 mg/kg, route oral; settings: in vivo; outline: as §2
[17] = Cmax in DAAO knockout mouse at 30 mg/kg, po; parameters: dose 30 mg/kg, route oral; settings: in vivo; outline: as §1
[18] = AUC (0 to infinity) in wild-type mouse at 30 mg/kg, po; parameters: time infinity, dose 30 mg/kg, route oral; settings: plasma; outline: as §1

Cmax [1]: 24300 ng/mL
Cmax [2]: 19600 ng/mL
half-life [3]: 90 min
Tmax [4]: 1 h
Tmax [5]: 2.7 h
Drug uptake (Cerebellum [6]): Not Active
half-life [7]: > 600 min
Drug uptake (Cerebellum [8]): Active
AUC(0-t) [9]: 95800 ng·h/mL
AUC(0-inf) [10]: 80900 ng·h/mL
AUC(0-t) [11]: 65800 ng·h/mL
Drug uptake (Cortex [12]): Active
half-life [13]: 72 min
Tmax [14]: 42 min
AUC(0-t) [15]: 40600 ng·h/mL
Drug uptake (Cortex [16]): Active
Cmax [17]: 27800 ng/mL
AUC(0-inf) [18]: 46000 ng·h/mL
SMILES: N[C@H](CO)C(=O)O [(D)-SERINE]
